# Legend:
# Assay type in all cases: functional
# P388 [1] = experiment: Cytotoxicity against mouse P388 cells after 72 hrs by MTT assay
# How it was run: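 P-388D1 murine leukemia cells (ATCC CCL 46) were incubated 72 h with a two-fold dilution series of sample. Growth was read by MTT tetrazolium staining absorbance. The concentration giving 50% of solvent-control growth was determined. Values are means of replicates. Mitomycin C at 0.06 μg/mL served as positive control.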
# P388 [2] = experiment: Cytotoxicity against mouse P388 cells at 0.06 ug/mL after 72 hrs by MTT assay; settings: P388, 72 h, read-out: GI
# How it was run: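 Mitomycin C positive control at 0.06 μg/mL on P-388D1 murine leukemia cells (ATCC CCL 46), 72 h incubation. Growth was read by MTT tetrazolium absorbance and expressed as percent inhibition relative to a solvent control.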
# [3] = Cytotoxicity against human NCI60 cells
# CCRF-CEM = experiment: Cytotoxicity against human CCRF-CEM cells
# NCI-H522 = experiment: Cytotoxicity against human NCI-H522 cells
# [4] = Mus musculus, P388, 72 h, read-out: GI50
smiles,measurement,setting,value
C=C1CCC2CC1C(C)(C)CC(OC(=O)/C=C/c1ccc(O)c(O)c1)/C=C\2C (stereo unspecified) [BAZZANENEYL CAFFEATE],GI50,P388 [1]; [4],0.9 µg/mL
O=C(O)/C=C/c1ccc(O)c(O)c1 [CAFFEIC ACID],GI50,P388 [1]; [4],> 25 µg/mL
O=C(/C=C/c1ccc(O)c(O)c1)O[C@H](C(=O)O)[C@H](OC(=O)/C=C/c1ccc(O)c(O)c1)C(=O)O [CHICORIC ACID],GI50,P388 [1]; [4],> 25 µg/mL
CO[C@@]12[C@H](COC(N)=O)C3=C(C(=O)C(C)=C(N)C3=O)N1C[C@@H]1N[C@@H]12 [MITOMYCIN],inhibition of growth at 0.06 µg/mL,P388 [2],43%
C[C@@H]1CC[C@@]2(C)[C@H](C)/C(=C/CO)CC[C@@]12C [NAVICULOL],GI50,P388 [1]; [4],> 25 µg/mL
C[C@@H]1CC[C@@]2(C)[C@H](C)/C(=C\COC(=O)/C=C/c3ccc(O)c(O)c3)CC[C@@]12C [NAVICULYL CAFFEATE],GI50,P388 [1],1.1 µg/mL
same,GI50,P388 [1]; [4],0.8 µg/mL
same,GI50,[3],2.5 µg/mL
same,GI50,CCRF-CEM,0.4 µg/mL
same,GI50,NCI-H522,0.5 µg/mL
CC(C)=CCOC(=O)/C=C/c1ccc(O)c(O)c1 [PRENYL CAFFEATE],GI50,P388 [1]; [4],6.9 µg/mL
